Assay outcomes: PubChem BioAssay, several laboratories
ABCB1 inh – ABCB1 efflux pump inhibitors, primary screen, cell-based, multiplex, flow cytometry, ABCG2 counter-screen; actives 0.067% (n = 190,000); AID 1326, 2008; CCRF-Adr cells, JC-1 efflux; ATP-dependent translocase ABCB1 (Homo sapiens), P08183; inhibition, % at 6.6 µM; in the data active = inhibition above about 40%;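 also: higher value means more JC-1 retained so stronger ABCB1 efflux block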
ABCG2 inh – ABCG2 efflux pump inhibitors, primary screen, multiplex with ABCB1, IgMXP3 cells, flow cytometry. Broad substrate specificity ATP-binding cassette transporter ABCG2 (Homo sapiens), Q9UNQ0. JC-1 efflux. inhibition, % at 6.6 µM. actives 0.1% (n = 190,000);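 active = inhibition above 80%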
Target sequence (Q9UNQ0 whole entry, looked up): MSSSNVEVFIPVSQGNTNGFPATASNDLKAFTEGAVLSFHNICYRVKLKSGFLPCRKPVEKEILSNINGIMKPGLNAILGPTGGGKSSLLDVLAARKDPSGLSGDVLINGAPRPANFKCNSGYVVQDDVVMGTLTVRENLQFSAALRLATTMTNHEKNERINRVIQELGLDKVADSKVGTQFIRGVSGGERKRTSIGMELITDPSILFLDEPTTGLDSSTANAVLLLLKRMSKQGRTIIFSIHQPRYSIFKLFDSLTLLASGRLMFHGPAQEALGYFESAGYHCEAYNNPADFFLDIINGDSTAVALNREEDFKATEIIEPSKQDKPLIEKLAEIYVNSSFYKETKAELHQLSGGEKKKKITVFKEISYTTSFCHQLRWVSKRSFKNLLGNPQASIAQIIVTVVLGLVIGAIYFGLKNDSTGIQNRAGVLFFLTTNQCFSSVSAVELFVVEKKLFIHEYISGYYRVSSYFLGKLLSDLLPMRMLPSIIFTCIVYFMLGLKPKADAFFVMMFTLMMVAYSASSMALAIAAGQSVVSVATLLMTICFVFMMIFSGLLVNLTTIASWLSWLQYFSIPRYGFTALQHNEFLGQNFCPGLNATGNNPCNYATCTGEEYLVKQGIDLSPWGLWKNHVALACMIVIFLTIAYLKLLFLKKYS
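Test system: ABCG2 IgMXP3 and barcoded ABCB1 CCRF-Adr cell mix; Schedule: cells with compound and JC-1, 10 min at 25 °C, rotating, no wash; Technique: flow cytometry of retained JC-1 fluorescence; Measure: % inhibition of efflux relative to nicardipine and DMSO; Controls: nicardipine high and DMSO low controls.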
RAM inhibit – inhibitors of the yeast RAM network, primary screen, dse1pr::URA3 reporter, 5-FOA selection | actives 1.8% (n = 190,000) | S. cerevisiae dse1pr::URA3 reporter, 5-FOA growth OD615, 2 d; analog-sensitive cbk1-as2 kinase mutant strain | inhibition, % at 50 µM;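 active = inhibition above a set limit, 3 SD over mean compound inhibition, cut at about 8.4% in these data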;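 also: inhibition rescues growth on 5-FOA so higher OD means more RAM inhibition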
WT yeast gro inh – growth inhibition of WT strain, primary screen, mitochondrial fusion inhibitor project, WT and mutant strains, chemical genetic; mitochondrial fusion phenotypic screen; inhibition, % at 10 µM; actives 2.1% (n = 190,000); AID 1362, 2008; in the data active = inhibition above about 58%; tested in S. cerevisiae
L major viab – Leishmania major promastigote growth inhibition, primary screen | actives 9% (n = 200,000) | inhibition, % at 10 µM | Leishmania major promastigotes, resazurin fluorescence viability; in the data active = inhibition above about 50%;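 also: promastigotes grown with compound for 44 hours at 28 °C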
Large screens that a line does not name were inactive. An excerpt weighted towards active compounds, which were near 12% of everything screened.

Cc1nc(Nc2ccccc2)sc1-c1ccccc1	WT yeast gro inh 64
NC(=O)COc1ccc(-n2cnnn2)cc1	none
O=C1N/C(=C/c2ccc(Br)cc2)C(O)=C1C=NCc1ccccc1	L major viab 79
O=C(CSc1nncs1)NCCCc1ccccc1	none
CCS(=O)(=O)c1ccc(OC)c(N=Nc2ccc(O)c3ncccc23)c1	L major viab 100
Cc1nc(NC(=O)CN2CCOCC2)sc1-c1ccccc1	L major viab 51.0
Cc1cccnc1Nc1nc(-c2ccc(O)c(O)c2)cs1	L major viab 57.6
O=C(CSc1cccc[n+]1[O-])Nc1ccccc1Oc1ccccc1	L major viab 100
CN1CCN(c2ccc(-c3ccc4ccccc4n3)cc2)CC1	WT yeast gro inh 73, L major viab 92
CCn1cc(C(=O)Nc2ccc(OC)c(S(=O)(=O)N3CCCCC3)c2)c(=O)c2ccc(C)nc21	L major viab 67
CC(=O)N(C)c1nnc(-c2cnccn2)s1	WT yeast gro inh 74
Cc1ccc(S(=O)(=O)N2CCC(C(=O)NNC(=O)c3ccc(F)cc3)CC2)cc1	none
Cc1ccc(/C=N/n2c(C3CCCCC3)n[nH]c2=S)s1	none
O=C(Nc1nnc(-c2cccs2)o1)c1cc(-c2ccccc2)nc2ccccc12	WT yeast gro inh 71
O=C(CNC(=S)NC(=O)c1ccc(Br)o1)c1ccccc1	none
CCCCNC(=S)Nc1ccc2nc3n(c(=O)c2c1)CCCCC3	L major viab 51
COP(=O)(CC(=O)c1ccccc1)CC(=O)c1ccccc1	none
Cc1ccc(NC(=S)c2nc3ccccc3[nH]2)c(C)c1	L major viab 87
CN1CCN(C(=O)CSc2nc(-c3cccs3)ccc2C#N)CC1	L major viab 95.0
Cc1ccccc1CN1CCN(S(=O)(=O)c2cccs2)CC1	none
Cn1cc(CNCCN2CCCCC2=O)c(-c2cccc(Cl)c2)n1	none
CCN(CC)S(=O)(=O)c1ccc2nnn(O)c2c1	none
Cc1onc(-c2c(F)cccc2Cl)c1C(N)=S	none
CCN(CC)CCOC(=O)c1ccc(NC(=O)c2ccc(Cl)c(S(=O)(=O)N3CCCCCC3)c2)cc1	none
OCC1(Cc2ccccc2)CCN(Cc2cnn(-c3ccccc3F)c2)CC1	L major viab 88
O=C(N/N=C/c1cccc(OCC(=O)N2CCCC2)c1)C(=O)Nc1ccccc1F	none
O=C(/C=C/c1ccccc1)CC(O)(c1ccccc1)C(F)(F)C(F)F (stereo not given)	L major viab 100
COCCNC(=O)/C(C#N)=C/C=C/c1ccccc1[N+](=O)[O-]	L major viab 81
COc1ccc(C2CC(c3ccc([N+](=O)[O-])cc3)=NN2C(=O)c2ccccc2)cc1OC (stereo not given)	none
COc1ccc(-c2csc(Nc3ncccc3C)n2)cc1OC	none
CN(C)S(=O)(=O)c1ccc(Cl)c(NC(=O)COC(=O)CN2C(=O)NC(C)(C)C2=O)c1	none
O=C(CN1C(=O)S/C(=C\c2ccc(F)cc2)C1=O)Nc1cccc(S(=O)(=O)NCc2ccco2)c1	none
COCCn1c(SCC(=O)Nc2nnc(C)s2)nnc1-c1ccncc1	none
CNC(=O)CSc1nnc(C2CC2)n1-c1ccccc1	none
CCOC(=O)c1cc2c(ccn2C)n1Cc1ccc(C#N)cc1	RAM inhibit 10
Cc1ccc(CNC(=O)COC(=O)c2ccc(Br)cc2)cc1	none
COc1ccc(Br)cc1S(=O)(=O)n1ccnc1C	none
CCc1cc(SC#N)cc(CC)c1NC(=O)CCl	none
Cc1c(C)n(CC(O)CN2CCCCCC2)c2ccccc12 (stereo not given)	L major viab 99
O=C(COC(=O)/C=C/c1ccccc1Cl)NCCc1ccc(Cl)cc1Cl	RAM inhibit 8.6
COc1ccc(S(=O)(=O)CCC(=O)N2CCN(c3ccc(F)cc3)CC2)cc1	RAM inhibit 10
CCS(=O)(=O)N1CCN(c2ccc(Cl)cc2[N+](=O)[O-])CC1	none
O=C(CSc1nnc(SCc2ccccc2)s1)NNC(=S)Nc1ccccc1	RAM inhibit 10
Cc1ccc(Sc2ncccc2COC(=O)Nc2ccccc2)cc1	RAM inhibit 9.2
COC(=O)c1cc(OC)c(OC)cc1NC(=S)N1CCN(C/C=C/c2ccccc2)CC1	L major viab 99
Cc1cccc2cc(CN(Cc3cccs3)C(=S)NCC3CCCO3)c(=O)[nH]c12 (stereo not given)	none
CCOCc1c(C(=O)OCC(=O)Nc2ccc(C)c(S(=O)(=O)N(C)C)c2)oc2ccccc12	RAM inhibit 8.7
CCCn1nc(C(=O)Nc2cccc(C(=O)OC)c2)c2ccccc2c1=O	RAM inhibit 8.9
CCOc1ccccc1NC(=O)COC(=O)C(CC)c1ccccc1 (stereo not given)	none
COc1cccc(-c2nnc3n2N=C(c2cc(OC)ccc2OC)CS3)c1	none
COc1ccc(-c2csc(/C(C#N)=C\c3cccc([N+](=O)[O-])c3)n2)cc1	none
Cc1cc(C)c(C#N)c(SCc2nnc(-c3ccccc3)o2)n1	none
O=C(c1ccc(COc2ccccc2Br)cc1)N1CCCCCC1	none
COc1ccc(OC)c(-c2csc(NC(=O)Cc3cccs3)n2)c1	RAM inhibit 8.6
Nn1c(Cc2cccc3ccccc23)nnc1SCCOc1ccc(F)cc1	none
OC(COc1cccc2ccccc12)CN1CCCC1 (stereo not given)	L major viab 100.3
COc1cc(NC(=O)COC(=O)/C=C/c2c(C)nn(-c3ccc(F)cc3)c2Cl)cc(OC)c1	L major viab 64
O=C(N/N=C/c1ccco1)c1cccc([N+](=O)[O-])c1	none
CN(C(=O)COC(=O)CNC(=O)C12CC3CC(CC(C3)C1)C2)C1CCS(=O)(=O)C1 (stereo not given)	none
CCN1CCN(c2cc(C)c3cc(NC(=O)c4ccccc4F)ccc3n2)CC1	L major viab 51
CCOc1ccc2[nH]c(=O)c(CN(Cc3ccco3)C(CC)c3nnnn3Cc3ccccc3)cc2c1 (stereo not given)	none
O=C(c1ccc(Cl)cc1)c1c[nH]c(C(=O)NNc2ccccc2)c1	none
COc1ccccc1NC(=S)N1CCN(Cc2ccccc2)CC1	L major viab 83
Cc1cccc(-c2nnc(SCC(=O)N3c4ccccc4CCc4ccccc43)n2C)c1	L major viab 90.6
Cc1ccc(S(=O)(=O)N(CC(=O)NCCC2=CCCCC2)Cc2ccccc2F)cc1	WT yeast gro inh 61.3
Cc1ccc(-c2cc(NC(=O)CCl)n(-c3ccccc3)n2)cc1	L major viab 100
COc1cccc(/C=C/C(=O)c2cccc([N+](=O)[O-])c2)c1OC	L major viab 100
